{"source": "ChEMBL document CHEMBL1136992", "about": "“Further studies at neuropeptide s position 5: discovery of novel neuropeptide S receptor antagonists” (J Med Chem, 2009)", "key": {"[1]": {"target": "T1, Neuropeptide S receptor (Mus musculus) (UniProt Q8BZP8)", "T1 sequence (whole entry)": "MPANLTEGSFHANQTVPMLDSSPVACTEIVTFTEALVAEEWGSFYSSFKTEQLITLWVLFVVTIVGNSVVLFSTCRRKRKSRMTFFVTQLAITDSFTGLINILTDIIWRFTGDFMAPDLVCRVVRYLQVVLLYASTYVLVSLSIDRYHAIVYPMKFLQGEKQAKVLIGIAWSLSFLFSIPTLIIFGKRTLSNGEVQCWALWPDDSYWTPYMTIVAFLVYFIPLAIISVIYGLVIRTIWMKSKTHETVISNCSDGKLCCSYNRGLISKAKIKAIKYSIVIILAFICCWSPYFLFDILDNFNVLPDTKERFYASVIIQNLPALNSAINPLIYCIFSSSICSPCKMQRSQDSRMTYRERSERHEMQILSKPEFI", "assay": "Agonist activity at mouse NPSR expressed in HEK293 cells up to 10 uM by calcium mobilization assay", "format": "functional, cell-based", "method_in_brief": "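HEK293 cells stably expressing mouse NPSR; intracellular calcium mobilization measured after peptide addition, concentration-response curves giving pEC50 and Emax as % over basal. Mean of at least four separate experiments performed in duplicate.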"}, "[2]": {"target": "T1, Neuropeptide S receptor (Mus musculus)", "assay": "Antagonist activity at mouse NPSR expressed in HEK293 cells assessed as inhibition of NPS-induced response", "format": "functional, cell-based", "method_in_brief": "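HEK293 cells stably expressing mouse NPSR, calcium mobilization. Inhibition response curves to test peptides against 30 nM NPS, run at 37 °C with three up-and-down mixing cycles right after antagonist injection to aid diffusion. Mean of at least four separate experiments performed in duplicate.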"}, "[3]": {"target": "T1, Neuropeptide S receptor (Mus musculus)", "assay": "Antagonist activity at mouse NPSR expressed in HEK293 cells assessed as inhibition of NPS-induced response by Schild analysis", "format": "functional, cell-based", "method_in_brief": "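Calcium mobilization in HEK293 cells stably expressing mouse NPSR, at 37 °C with three mixing cycles after antagonist injection. NPS concentration-response curves were run without and with antagonist at 0.1-10 µM, and pKB with 95% confidence limits was derived from the curve shifts. Mean ± SEM of four separate experiments in duplicate.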"}, "[4]": {"target": "T1, Neuropeptide S receptor (Mus musculus)", "assay": "Antagonist activity at mouse NPSR expressed in HEK293 cells assessed as inhibition of NPS-induced increase in intracellular calcium mobilization by Schild analysis at room temperature", "format": "functional, cell-based", "method_in_brief": "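Schild-type experiment in HEK293 cells expressing mouse NPSR by calcium mobilization, using NPS concentration-response curves with added antagonist, run under the earlier conditions without 37 °C and without post-injection mixing.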"}, "B2 bradykinin receptor": {"target": "T2, B2 bradykinin receptor (Homo sapiens, UniProt P30411)", "T2 sequence (P30411 whole entry)": "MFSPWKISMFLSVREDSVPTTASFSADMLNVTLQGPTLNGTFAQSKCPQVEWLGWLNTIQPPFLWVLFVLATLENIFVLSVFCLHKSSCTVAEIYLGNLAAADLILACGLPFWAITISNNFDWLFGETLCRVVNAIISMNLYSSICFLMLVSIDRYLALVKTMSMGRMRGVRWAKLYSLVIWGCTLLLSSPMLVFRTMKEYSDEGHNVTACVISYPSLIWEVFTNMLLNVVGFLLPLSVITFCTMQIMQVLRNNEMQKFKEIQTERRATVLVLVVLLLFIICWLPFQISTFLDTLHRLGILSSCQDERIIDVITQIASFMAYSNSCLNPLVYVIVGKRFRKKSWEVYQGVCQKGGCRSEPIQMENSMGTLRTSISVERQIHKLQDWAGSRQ", "assay": "Antagonist activity at human recombinant bradykinin 2 receptor expressed in CHO cells assessed as inhibition of bradykinin-induced intracellular calcium mobilization", "format": "functional, cell-based", "method_in_brief": "(§1)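 Calcium mobilization in human receptor cells. NK-1, B2 and UT recombinant in CHO. MOP, DOP, KOP and NOP in CHO cells carrying chimeric Gαqi5. Native PAR2 in A549 cells. Mean ± SEM of three experiments in duplicate.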"}, "Urotensin-2 receptor": {"target": "T3, Urotensin-2 receptor (Homo sapiens, UniProt Q9UKP6)", "T3 sequence (Q9UKP6 whole entry)": "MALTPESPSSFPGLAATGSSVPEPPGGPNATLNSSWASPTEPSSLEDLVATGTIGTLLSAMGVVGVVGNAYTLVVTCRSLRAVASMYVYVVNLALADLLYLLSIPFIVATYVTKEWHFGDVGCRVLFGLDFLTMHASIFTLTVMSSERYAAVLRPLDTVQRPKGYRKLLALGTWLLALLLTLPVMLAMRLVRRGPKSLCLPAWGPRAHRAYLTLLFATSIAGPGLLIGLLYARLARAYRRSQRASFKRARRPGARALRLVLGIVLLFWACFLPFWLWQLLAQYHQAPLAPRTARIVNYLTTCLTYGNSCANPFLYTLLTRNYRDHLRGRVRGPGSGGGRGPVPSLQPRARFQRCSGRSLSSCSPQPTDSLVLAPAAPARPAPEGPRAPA", "assay": "Antagonist activity at human recombinant urotensin 2 receptor expressed in CHO cells assessed as inhibition of urotensin 2-induced intracellular calcium mobilization", "format": "functional, cell-based"}, "Mu-type opioid receptor [5]": {"target": "T4, Mu-type opioid receptor (Homo sapiens, UniProt P35372)", "T4 sequence (P35372 whole entry)": "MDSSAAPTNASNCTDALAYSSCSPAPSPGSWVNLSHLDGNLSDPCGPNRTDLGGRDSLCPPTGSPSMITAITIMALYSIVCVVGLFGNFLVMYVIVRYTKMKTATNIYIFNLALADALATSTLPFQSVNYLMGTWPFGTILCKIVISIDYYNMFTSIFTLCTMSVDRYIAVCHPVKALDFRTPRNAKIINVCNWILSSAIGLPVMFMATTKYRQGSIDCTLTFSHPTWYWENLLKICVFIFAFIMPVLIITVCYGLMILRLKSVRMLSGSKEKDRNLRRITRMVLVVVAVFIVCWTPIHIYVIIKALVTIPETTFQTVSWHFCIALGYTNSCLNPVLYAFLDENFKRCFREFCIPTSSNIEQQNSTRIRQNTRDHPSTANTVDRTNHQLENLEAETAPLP", "assay": "Antagonist activity at human recombinant mu opioid receptor expressed in CHO cells coexpressing alphaqi5 assessed as inhibition of dermorphin-induced intracellular calcium mobilization", "format": "functional, cell-based"}, "[6]": {"target": "T5, Delta-type opioid receptor (Homo sapiens, UniProt P41143)", "T5 sequence (P41143 whole entry)": "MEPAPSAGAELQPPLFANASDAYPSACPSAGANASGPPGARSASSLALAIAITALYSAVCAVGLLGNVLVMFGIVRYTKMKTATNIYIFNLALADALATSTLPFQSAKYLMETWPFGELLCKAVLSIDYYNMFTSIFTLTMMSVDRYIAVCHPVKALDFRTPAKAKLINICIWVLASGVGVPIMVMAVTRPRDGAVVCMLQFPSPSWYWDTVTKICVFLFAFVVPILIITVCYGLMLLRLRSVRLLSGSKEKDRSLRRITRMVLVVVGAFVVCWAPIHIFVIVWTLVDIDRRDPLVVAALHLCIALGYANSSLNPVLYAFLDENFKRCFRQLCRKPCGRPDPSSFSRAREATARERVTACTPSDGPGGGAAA", "assay": "Antagonist activity at human recombinant delta opioid receptor expressed in CHO cells coexpressing alphaqi5 assessed as inhibition of DPDPE-induced intracellular calcium mobilization", "format": "functional, cell-based", "method_in_brief": "as §1"}, "[7]": {"target": "T6, Kappa-type opioid receptor (Homo sapiens, UniProt P41145)", "T6 sequence (P41145 whole entry)": "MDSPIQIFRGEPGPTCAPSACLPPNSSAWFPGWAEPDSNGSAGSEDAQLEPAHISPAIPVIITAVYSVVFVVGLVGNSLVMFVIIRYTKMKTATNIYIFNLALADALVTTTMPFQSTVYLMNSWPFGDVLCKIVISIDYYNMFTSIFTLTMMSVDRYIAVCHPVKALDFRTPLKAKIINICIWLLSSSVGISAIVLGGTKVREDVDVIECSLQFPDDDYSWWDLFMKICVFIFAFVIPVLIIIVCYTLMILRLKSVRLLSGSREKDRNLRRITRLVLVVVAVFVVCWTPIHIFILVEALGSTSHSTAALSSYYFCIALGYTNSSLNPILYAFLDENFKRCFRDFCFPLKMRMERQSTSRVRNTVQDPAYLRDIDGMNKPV", "assay": "Antagonist activity at human recombinant kappa opioid receptor expressed in CHO cells coexpressing alphaqi5 assessed as inhibition of dynorphin A-induced intracellular calcium mobilization", "format": "functional, cell-based", "method_in_brief": "as §1"}, "Nociceptin receptor": {"target": "Nociceptin receptor (Homo sapiens, UniProt P41146)", "sequence (P41146 whole entry)": "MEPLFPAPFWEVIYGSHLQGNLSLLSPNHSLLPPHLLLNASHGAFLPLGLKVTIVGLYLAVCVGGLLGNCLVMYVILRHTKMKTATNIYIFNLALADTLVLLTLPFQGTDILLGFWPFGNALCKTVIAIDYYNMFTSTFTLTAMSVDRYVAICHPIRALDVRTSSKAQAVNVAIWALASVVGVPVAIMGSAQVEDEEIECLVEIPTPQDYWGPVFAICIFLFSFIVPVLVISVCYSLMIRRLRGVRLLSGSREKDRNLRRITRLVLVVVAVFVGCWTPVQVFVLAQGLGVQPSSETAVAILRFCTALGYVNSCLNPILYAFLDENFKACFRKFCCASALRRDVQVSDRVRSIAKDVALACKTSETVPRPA", "assay": "Antagonist activity at human recombinant NOP receptor expressed in CHO cells coexpressing alphaqi5 assessed as inhibition of N/OFQ-induced intracellular calcium mobilization", "format": "functional, cell-based"}, "[8]": {"target": "T7, B2 bradykinin receptor (Homo sapiens) (UniProt P30411)", "T7 sequence (whole entry)": "T2 sequence (P30411 whole entry)", "assay": "Antagonist activity at human recombinant bradykinin 2 receptor expressed in CHO cells assessed as inhibition of bradykinin-induced intracellular calcium mobilization at up to 10 uM", "format": "functional, cell-based", "method_in_brief": "(§2)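 Calcium mobilization in human receptor cells. NK-1, B2 and UT recombinant in CHO. MOP, DOP, KOP and NOP in CHO cells carrying chimeric Gαqi5. Native PAR2 in A549 cells. […] Mean ± SEM of three experiments in duplicate.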"}, "Mu-type opioid receptor [9]": {"target": "T4, Mu-type opioid receptor", "assay": "Antagonist activity at human recombinant mu opioid receptor expressed in CHO cells coexpressing alphaqi5 assessed as inhibition of dermorphin-induced intracellular calcium mobilization at up to 10 uM", "format": "functional, cell-based", "method_in_brief": "as §2"}, "[10]": {"target": "T5, Delta-type opioid receptor", "assay": "Antagonist activity at human recombinant delta opioid receptor expressed in CHO cells coexpressing alphaqi5 assessed as inhibition of DPDPE-induced intracellular calcium mobilization at up to 10 uM", "format": "functional, cell-based", "method_in_brief": "as §1"}, "[11]": {"target": "T6, Kappa-type opioid receptor", "assay": "Antagonist activity at human recombinant kappa opioid receptor expressed in CHO cells coexpressing alphaqi5 assessed as inhibition of dynorphin A-induced intracellular calcium mobilization at up to 10 uM", "format": "functional, cell-based", "method_in_brief": "as §2"}, "[12]": {"target": "T8, Proteinase-activated receptor 2 (Homo sapiens, UniProt P55085)", "T8 sequence (P55085 whole entry)": "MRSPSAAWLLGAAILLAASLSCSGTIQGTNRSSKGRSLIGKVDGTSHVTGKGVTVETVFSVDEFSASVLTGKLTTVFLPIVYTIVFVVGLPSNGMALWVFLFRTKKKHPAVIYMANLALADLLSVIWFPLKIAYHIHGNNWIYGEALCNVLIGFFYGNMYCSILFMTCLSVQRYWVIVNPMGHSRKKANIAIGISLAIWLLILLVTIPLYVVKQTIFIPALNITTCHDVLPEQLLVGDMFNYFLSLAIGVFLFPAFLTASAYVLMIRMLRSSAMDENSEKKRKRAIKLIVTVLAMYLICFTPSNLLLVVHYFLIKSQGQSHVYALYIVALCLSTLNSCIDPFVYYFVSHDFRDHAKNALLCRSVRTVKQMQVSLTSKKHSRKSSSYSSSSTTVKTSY", "assay": "Antagonist activity at human recombinant PAR2 expressed in A549 cells assessed as inhibition of SLIGKV-NH2-induced intracellular calcium mobilization", "format": "functional, cell-based"}, "[13]": {"target": "Proteinase-activated receptor 2 (Homo sapiens) (UniProt P55085)", "assay": "Antagonist activity at human recombinant PAR2 expressed in A549 cells assessed as inhibition of SLIGKV-NH2-induced intracellular calcium mobilization at up to 10 uM", "format": "functional, cell-based"}, "Substance-P receptor": {"target": "Substance-P receptor (Homo sapiens, UniProt P25103)", "sequence (P25103 whole entry)": "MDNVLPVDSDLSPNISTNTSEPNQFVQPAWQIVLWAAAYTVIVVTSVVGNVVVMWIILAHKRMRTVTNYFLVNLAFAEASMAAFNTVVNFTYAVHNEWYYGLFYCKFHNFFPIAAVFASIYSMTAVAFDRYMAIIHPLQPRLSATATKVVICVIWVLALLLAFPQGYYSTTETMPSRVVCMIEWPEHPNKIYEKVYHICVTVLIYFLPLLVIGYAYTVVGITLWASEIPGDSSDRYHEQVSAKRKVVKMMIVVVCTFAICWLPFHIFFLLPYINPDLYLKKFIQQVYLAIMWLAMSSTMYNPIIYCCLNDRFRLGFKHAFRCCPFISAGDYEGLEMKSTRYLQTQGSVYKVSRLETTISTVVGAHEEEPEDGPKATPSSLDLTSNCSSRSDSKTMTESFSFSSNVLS", "assay": "Antagonist activity at human recombinant NK1 receptor expressed in CHO cells assessed as inhibition of substance P-induced intracellular calcium mobilization"}}, "note": "Active and inactive are the calls of the source. The rule behind the calls is not given here. Square brackets hold non-standard residues; d marks the D form. Peptide text beside a SMILES is read from it. dTle = CC(C)(C)[C@@H](N)C(=O)O", "data": [{"compound": "CSCC[C@H](NC(=O)CNC(=O)[C@@H](NC(=O)CNC(=O)[C@@H](NC(=O)[C@H](NC(=O)[C@H](CC(N)=O)NC(=O)[C@H](CCCNC(=N)N)NC(=O)[C@H](Cc1ccccc1)NC(=O)[C@@H](N)CO)C(C)(C)C)C(C)C)[C@@H](C)O)C(=O)N[C@@H](CCCCN)C(=O)N[C@@H](CCCCN)C(=O)N[C@H](C(=O)N[C@@H](CO)C(=O)N[C@@H](Cc1ccccc1)C(=O)N[C@@H](CCC(N)=O)C(=O)N[C@@H](CCCNC(=N)N)C(=O)N[C@@H](C)C(=O)N[C@@H](CCCCN)C(=O)N[C@@H](CO)C(=O)O)[C@@H](C)O", "note": "(H-SFRN[dTle]VGTGMKKTSFQRAKS-OH)", "values": [{"measurement": "Emax", "setting": "[1]", "value": "inactive"}, {"measurement": "pKb", "setting": "[2]", "value": 7.06}, {"measurement": "Activity", "setting": "[3]", "value": "Dose-dependent effect"}, {"measurement": "Emax", "setting": "[4]", "value": "< 50", "unit": "%"}, {"measurement": "EC50", "setting": "B2 bradykinin receptor", "value": 0.0339, "unit": "nM"}, {"measurement": "EC50", "setting": "Urotensin-2 receptor", "value": 3.47, "unit": "nM"}, {"measurement": "EC50", "setting": "Mu-type opioid receptor [5]", "value": 11, "unit": "nM"}, {"measurement": "EC50", "setting": "[6]", "value": 1.95, "unit": "nM"}, {"measurement": "EC50", "setting": "[7]", "value": 2.34, "unit": "nM"}, {"measurement": "EC50", "setting": "Nociceptin receptor", "value": 0.282, "unit": "nM"}, {"measurement": "Emax", "setting": "[8]", "value": 115, "unit": "%"}, {"measurement": "Emax", "setting": "Mu-type opioid receptor [9]", "value": 186, "unit": "%"}, {"measurement": "Emax", "setting": "[10]", "value": 177, "unit": "%"}, {"measurement": "Emax", "setting": "[11]", "value": 139, "unit": "%"}, {"measurement": "EC50", "setting": "[12]", "value": 31600, "unit": "nM"}, {"measurement": "Emax", "setting": "[13]", "value": 445, "unit": "%"}, {"measurement": "EC50", "setting": "Substance-P receptor", "value": 0.049, "unit": "nM"}]}]}
